Reference: ChEMBL document CHEMBL1123566, “Synthesis and cardiac electrophysiological activity of 2- and 3-[(substituted phenyl)alkyl]quinuclidines. Structure-activity relationships” (1987)

Legend:
[1] = species on record: Canis familiaris; assay: In vitro electrophysiological evaluation in canine cardiac ventricular muscle reported as maximum % change for functional refractory period (FRP) at 0.1-100 uM concentration range; concentration at which it occurred is 10 uM.; set-up: species or system Canis lupus familiaris, Muscle tissue
Method in brief: (§1)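 Canine right ventricle and papillary muscle strips in oxygenated Tyrode's solution, fitted with stimulating and recording electrodes. The extra-stimulus conduction-interval method was adapted for in vitro use. FRP and CT were read from a conduction-interval curve before and after various compound concentrations, and expressed as percent change from control. Compounds were taken from 10 mM deionized-water stock into Tyrode's. Each strip was used once as its own control.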

[2] = species on record: Canis familiaris; assay: In vitro electrophysiological evaluation in canine cardiac ventricular muscle reported as % change for the functional refractory period (FRP) at 10 uM at concentration range of 0.1-100 uM; set-up: species or system Canis lupus familiaris, Muscle tissue; method in brief: as §1
[3] = species on record: Canis familiaris; assay: In vitro electrophysiological evaluation in canine cardiac Purkinje fibres reported as percent change Vmax at 10 uM at concentration range of 0.1-100 uM; Minimal (<10% decrease or increase in V max).; assay type: functional, organism-based; settings: Canis lupus familiaris, Purkinje fiber
Method in brief: (§2)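 Canine cardiac Purkinje fibres, intracellular microelectrode recording, paced at a basic cycle length of 1 s. APD95 and Vmax read simultaneously. Compound: 10 mM stock in deionized water, diluted into Tyrode's solution, tested over the stated concentration range. Each fibre used once as its own control. Result is % change from control, given at 10 µM or as the maximum with its concentration. M = <10% decrease or an increase in Vmax.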

[4] = species on record: Canis familiaris; assay: In vitro electrophysiological evaluation in canine cardiac Purkinje fibres reported as percent change Vmax at 10 uM at concentration range of 1-100 uM; assay type: functional; settings: Canis lupus familiaris, Purkinje fiber; method in brief: as §2
[5] = species on record: Canis familiaris; assay: In vitro electrophysiological evaluation in canine cardiac occurred is 100 uM; assay type: functional; settings: Canis lupus familiaris; Heart
[6] = species on record: Canis familiaris; assay: In vitro electrophysiological evaluation in canine cardiac ventricular muscle reported as maximum % change for conduction time(CT) at 0.1-100 uM concentration range; concentration at which it occurred is 100 uM.; assay type: functional, Canis lupus familiaris, Muscle tissue
[7] = species on record: Canis familiaris; assay: In vitro electrophysiological evaluation in canine cardiac Purkinje fibres reported as maximum percent change Vmax concentration range of 0.1-100 uM; Minimal (<10% decrease or increase in V max).; assay type: functional; settings: Canis lupus familiaris; Purkinje fiber; method in brief: as §2
[8] = species on record: Canis familiaris; assay: In vitro electrophysiological evaluation in canine cardiac Purkinje fibres reported as % change for action potential duration at 10 uM at 1-100 uM concentration range; assay type: functional, Canis lupus familiaris, Purkinje fiber; method in brief: as §2
[9] = species on record: Canis familiaris; assay: In vitro electrophysiological evaluation in canine cardiac Purkinje fibres reported as % change for action potential duration at a concentration of 10 uM; assay type: functional, Canis lupus familiaris, Purkinje fiber; method in brief: as §2
[10] = species on record: Canis familiaris; assay: (§3) In vitro electrophysiological activity in canine cardiac occurred is 100 uM; assay type: functional, Canis lupus familiaris, Heart
[11] = species on record: Canis familiaris; assay: as §3; assay type: functional, Canis lupus familiaris, Heart; remark: listed apart in the source

SMILES: Cl.O=C(CCC1C(=O)C2CCN1CC2)c1ccccc1 (stereo unspecified)
- FRP [1]: 12%
- FRP [2]: 12%
- Vmax [3]: < 10%
- Vmax [4]: -36%
- Vmax [5]: -52%
- CT [6]: 17%
- Vmax [7]: < 10%
- APD95 [8]: -1%
- APD95 [9]: -3%
- APD95 [10]: -16%
- APD95 [11]: -14%
